Active and inactive are the calls of the source. The calls are words filed in the database; no cut-off is given here.

The first experiment concerns NKT. Nature of the experiment: Immunostimulatory activity in activated NKT cells assessed as induction of IFNgamma production.
Conditions: not given
Format: functional, cell-based.
Consider `CCCCCCCCCCCCCCCC(=O)OC[C@H](CSC[C@H](N)C(=O)NCCO[C@H]1O[C@H](CO)[C@H](O)[C@H](O)[C@H]1O)OC(=O)CCCCCCCCCCCCCCC`, for which the result was inactive.

The species entered for the next experiment is Mus musculus. Nature of the experiment: Immunostimulatory activity in BALB/c mouse B cells assessed as induction of cell proliferation after 3 days by [3H]-thymidine incorporation assay. Format: functional.
Conditions: not given
The gist of the method: (§1)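 B cells were purified from female BALB/c spleens by negative selection (anti-CD11b, GR1, CD4 and CD8 mAbs plus magnetic beads; >90% B cells) and seeded at 1×10^5/well. Culture was in RPMI 1640 with 10% FCS, gentamicin, 10 mM HEPES and 0.05 mM 2-mercaptoethanol, across increasing agonist doses. [3H]-thymidine was added at 48 h and cells harvested 18 h later. Stimulation index = mean cpm stimulated / unstimulated; triplicates.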
In general terms: Uptake of a labelled nucleoside into DNA is a usual measure of proliferation.
Turning to `CCCCCCCCCCCCCCCC(=O)OC[C@H](CSC[C@H](N)C(=O)NCCO[C@H]1O[C@H](CO)[C@H](O)[C@H](O)[C@H]1O)OC(=O)CCCCCCCCCCCCCCC`, the Activity result was “Dose-dependent effect”.

The target of the next experiment is Toll-like receptor 2 (Homo sapiens) (UniProt O60603). Nature of the experiment: Agonist activity at TLR2 in human THP1-Blue-CD14 cells transfected with pSEAP-NF-kappaB assessed as secreted embryonic alkaline phosphatase activity treated with PBS containing 2% DMSO formulation after 19 hrs by quanti-blue colorimetric assay. The class given is functional, cell-based. The note with it: THP-1.
Sequence of Toll-like receptor 2 (Homo sapiens) (O60603 whole entry): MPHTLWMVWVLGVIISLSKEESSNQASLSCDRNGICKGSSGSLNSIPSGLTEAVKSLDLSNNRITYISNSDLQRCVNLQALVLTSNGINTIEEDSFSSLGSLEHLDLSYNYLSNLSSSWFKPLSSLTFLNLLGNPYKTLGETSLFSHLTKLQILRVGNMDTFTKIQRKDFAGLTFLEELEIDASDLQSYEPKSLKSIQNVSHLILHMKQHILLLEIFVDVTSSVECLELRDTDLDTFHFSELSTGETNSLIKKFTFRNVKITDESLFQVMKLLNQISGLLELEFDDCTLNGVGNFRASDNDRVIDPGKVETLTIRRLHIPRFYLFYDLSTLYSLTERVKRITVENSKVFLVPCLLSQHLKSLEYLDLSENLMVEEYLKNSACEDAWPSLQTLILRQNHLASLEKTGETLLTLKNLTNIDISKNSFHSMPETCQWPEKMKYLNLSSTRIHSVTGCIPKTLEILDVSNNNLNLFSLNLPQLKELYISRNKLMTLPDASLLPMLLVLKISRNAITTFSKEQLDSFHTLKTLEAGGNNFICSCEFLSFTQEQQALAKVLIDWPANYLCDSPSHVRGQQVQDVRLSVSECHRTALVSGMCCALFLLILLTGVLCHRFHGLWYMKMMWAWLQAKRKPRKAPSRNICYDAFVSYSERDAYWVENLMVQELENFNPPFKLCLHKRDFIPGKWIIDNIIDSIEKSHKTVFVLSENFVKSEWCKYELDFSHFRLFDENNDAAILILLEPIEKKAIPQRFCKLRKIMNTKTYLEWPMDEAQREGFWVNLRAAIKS
In the case of `CCCCCCCCCCCCCCCC(=O)OC[C@H](CSC[C@H](N)C(=O)NCCO[C@H]1O[C@H](CO)[C@H](O)[C@H](O)[C@H]1O)OC(=O)CCCCCCCCCCCCCCC`, the outcome was Active.

The target is the same in another experiment. Nature of the experiment: Agonist activity at TLR2 in human HEK-Blue-2 cells. Format: functional, cell-based.
Conditions: not given
Turning to `CCCCCCCCCCCCCCCC(=O)OC[C@H](CSC[C@H](N)C(=O)NCCO[C@H]1O[C@H](CO)[C@H](O)[C@H](O)[C@H]1O)OC(=O)CCCCCCCCCCCCCCC`, the outcome was Active.

For the next experiment, the species on record is Mus musculus. Nature of the experiment: Immunostimulatory activity in BALB/c mouse B cells assessed as induction of cell proliferation at 0.001 ug/ml after 3 days by [3H]-thymidine incorporation assay relative to Pam3CAG. The class given is functional.
Conditions: not given
In short, it runs like this: as §1
In the case of `CCCCCCCCCCCCCCCC(=O)OC[C@H](CSC[C@H](N)C(=O)NCCO[C@H]1O[C@H](CO)[C@H](O)[C@H](O)[C@H]1O)OC(=O)CCCCCCCCCCCCCCC`, the outcome was Active.

System in the next experiment: not listed separately
Nature of the experiment: Induction of dendritic cell maturation in mouse D1 cells assessed as upregulation of CD40, CD54, CD80 and CD86 expression at 2.5 ug/ml after 48 hrs by flow cytometry in presence of polymyxin B. Format: functional, cell-based.
Conditions: not given
In short, it runs like this:
(§2)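 D1 cells were kept in IMDM with 10% heat-decomplemented FCS, penicillin (100 IU/mL), 2 mM L-glutamine and GM-CSF (20 ng/mL). They were seeded at 2×10^5 cells/mL for 48 h, then given fresh medium with compound (DMSO/PBS 2/98) plus polymyxin B, except LPS wells, for 48 h. Cells were harvested in PBS with 2 mM EDTA, stained 20 min at 4 °C and analysed by flow cytometry.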
In the case of `CCCCCCCCCCCCCCCC(=O)OC[C@H](CSC[C@H](N)C(=O)NCCO[C@H]1O[C@H](CO)[C@H](O)[C@H](O)[C@H]1O)OC(=O)CCCCCCCCCCCCCCC`, the outcome was Active.

A further experiment concerns the target Toll-like receptor 2 (Homo sapiens) (UniProt O60603). Nature of the experiment: Agonist activity at TLR2 in human THP1-Blue-CD14 cells transfected with pSEAP-NF-kappaB assessed as secreted embryonic alkaline phosphatase activity treated with PC/PG/Chol liposomes formulation at 0.1 uM after 19 hrs by quanti-blue colorimetric assay in presence of anti-mTLR2 antibody. Format: functional, cell-based. Particulars: THP-1. The gist of the method:
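TLR2 in THP1-Blue-CD14 cells was neutralised with an anti-mTLR2 monoclonal antibody (100 ng/well) for 10 min before liposome-formulated agonist was added. Cells were incubated 19 h at 37 °C, and SEAP in supernatant was read by Quanti-Blue colorimetry (2 h, 37 °C, OD 595 nm). Activity was compared with cells lacking antibody; triplicates.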
`CCCCCCCCCCCCCCCC(=O)OC[C@H](CSC[C@H](N)C(=O)NCCO[C@H]1O[C@H](CO)[C@H](O)[C@H](O)[C@H]1O)OC(=O)CCCCCCCCCCCCCCC`: the outcome was Active.

The species named for another experiment is Mus musculus. Nature of the experiment: Immunostimulatory activity in BALB/c mouse splenocytes assessed as induction of cell proliferation up to 1000 ng/ml after 3 days by [3H]-thymidine incorporation assay. The note with it: Splenocyte. The class given is functional. The gist of the method: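 Spleen cells from female BALB/c mice (2×10^5/well) were cultured with agonist at 0–1000 ng/mL in RPMI 1640 containing 10% FCS, gentamicin, 10 mM HEPES and 0.05 mM 2-mercaptoethanol. [3H]-thymidine was added after 48 h, with harvest 18 h later. Result is a stimulation index (mean cpm stimulated / unstimulated) from triplicate wells.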
For the molecule `CCCCCCCCCCCCCCCC(=O)OC[C@H](CSC[C@H](N)C(=O)NCCO[C@H]1O[C@H](CO)[C@H](O)[C@H](O)[C@H]1O)OC(=O)CCCCCCCCCCCCCCC`, the result was Active.

System in a further experiment: not listed separately
Nature of the experiment: Induction of dendritic cell maturation in mouse D1 cells assessed as upregulation of CD40, CD54, CD80 and CD86 expression at 2.5 ug/ml after 48 hrs by flow cytometry relative to Pam2CAG. Format: functional, cell-based.
Conditions: not given
The gist of the method:
as §2
Background: In flow cytometry, cells or beads pass a laser one at a time.
`CCCCCCCCCCCCCCCC(=O)OC[C@H](CSC[C@H](N)C(=O)NCCO[C@H]1O[C@H](CO)[C@H](O)[C@H](O)[C@H]1O)OC(=O)CCCCCCCCCCCCCCC`: the result was Active.

Another experiment is filed under the species Mus musculus. Nature of the experiment: Immunostimulatory activity in BALB/c mouse splenocytes assessed as induction of IL-6 secretion after 30 hrs by double-sandwich ELISA. Format: functional. Particulars: Splenocyte. In short, it runs like this: (§3)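 BALB/c splenocytes (2×10^5/well) were exposed to increasing agonist doses in supplemented RPMI 1640. Supernatants were collected at 30 h, stored at −20 °C, and assayed by double-sandwich ELISA. Values are pg/mL, mean of duplicates; detection limit 15 pg/mL for both IL-6 and TNF-α.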
In general terms: ELISA stands for enzyme-linked immunosorbent assay.
For `CCCCCCCCCCCCCCCC(=O)OC[C@H](CSC[C@H](N)C(=O)NCCO[C@H]1O[C@H](CO)[C@H](O)[C@H](O)[C@H]1O)OC(=O)CCCCCCCCCCCCCCC`, the Activity entry is “Dose-dependent effect”.

A further experiment deals with NKT. Nature of the experiment: Immunostimulatory activity in activated NKT cells assessed as induction of cell proliferation in presence of mAb directed CD1d molecules.
Conditions: not given
Format: functional, cell-based.
As for `CCCCCCCCCCCCCCCC(=O)OC[C@H](CSC[C@H](N)C(=O)NCCO[C@H]1O[C@H](CO)[C@H](O)[C@H](O)[C@H]1O)OC(=O)CCCCCCCCCCCCCCC`, the result was Active.

The species named for the next experiment is Mus musculus. Nature of the experiment: Immunostimulatory activity in BALB/c mouse splenocytes assessed as induction of TNFalpha secretion after 30 hrs by double-sandwich ELISA. Format: functional. Particulars: Splenocyte. The gist of the method: as §3
Take `CCCCCCCCCCCCCCCC(=O)OC[C@H](CSC[C@H](N)C(=O)NCCO[C@H]1O[C@H](CO)[C@H](O)[C@H](O)[C@H]1O)OC(=O)CCCCCCCCCCCCCCC`: the Activity result was “Dose-dependent effect”.

System in another experiment: not listed separately
Nature of the experiment: Induction of dendritic cell maturation in mouse D1 cells assessed as upregulation of CD40, CD54, CD80 and CD86 expression at 2.5 ug/ml after 48 hrs by flow cytometry relative to Pam3CAG.
Conditions: not given
Format: functional, cell-based. The gist of the method: as §2
Consider `CCCCCCCCCCCCCCCC(=O)OC[C@H](CSC[C@H](N)C(=O)NCCO[C@H]1O[C@H](CO)[C@H](O)[C@H](O)[C@H]1O)OC(=O)CCCCCCCCCCCCCCC`, for which the result was Active.

The species named for another experiment is Mus musculus. Nature of the experiment: Immunostimulatory activity in BALB/c mouse B cells assessed as induction of cell proliferation at 0.001 ug/ml after 3 days by [3H]-thymidine incorporation assay relative to Pam2CAG. The class given is functional.
Conditions: not given
In short, it runs like this: as §1
Regarding `CCCCCCCCCCCCCCCC(=O)OC[C@H](CSC[C@H](N)C(=O)NCCO[C@H]1O[C@H](CO)[C@H](O)[C@H](O)[C@H]1O)OC(=O)CCCCCCCCCCCCCCC`, the outcome was Active.

A further experiment concerns the target Toll-like receptor 2 (Homo sapiens) (UniProt O60603). Nature of the experiment: Agonist activity at TLR2 in human THP1-Blue-CD14 cells transfected with pSEAP-NF-kappaB assessed as secreted embryonic alkaline phosphatase activity after 19 hrs by quanti-blue colorimetric assay relative to 0.1 uM of Pam2CAG. Format: functional, cell-based. Particulars: THP-1. The gist of the method:
(§4)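 THP1-Blue-CD14 cells were grown in RPMI 1640 with glucose (4.5 mg/mL) and 10% endotoxin-free FBS at 37 °C, 5% CO2. They were plated at 1.5×10^6 cells/mL and exposed to compounds formulated in PC/PG/Chol liposomes for 19 h at 37 °C. Supernatant was then mixed with Quanti-Blue reagent for 2 h at 37 °C and OD read at 595 nm. Controls were LPS (positive) and blank PC/PG/cholesterol (80/20/50) liposomes (negative); triplicates.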
As to `CCCCCCCCCCCCCCCC(=O)OC[C@H](CSC[C@H](N)C(=O)NCCO[C@H]1O[C@H](CO)[C@H](O)[C@H](O)[C@H]1O)OC(=O)CCCCCCCCCCCCCCC`, the outcome was Active.

The test system of a further experiment is NKT. Nature of the experiment: Immunostimulatory activity in activated NKT cells assessed as induction of IL-4 production. The class given is functional, cell-based.
Conditions: not given
Consider `CCCCCCCCCCCCCCCC(=O)OC[C@H](CSC[C@H](N)C(=O)NCCO[C@H]1O[C@H](CO)[C@H](O)[C@H](O)[C@H]1O)OC(=O)CCCCCCCCCCCCCCC`, for which the result was inactive.

The next experiment addresses Toll-like receptor 2 (Homo sapiens) (UniProt O60603). Nature of the experiment: Agonist activity at TLR2 in human THP1-Blue-CD14 cells transfected with pSEAP-NF-kappaB assessed as secreted embryonic alkaline phosphatase activity treated with PC/PG/Chol liposomes formulation after 19 hrs by quanti-blue colorimetric assay. Particulars: THP-1. The class given is functional, cell-based. In short, it runs like this: as §4
Regarding `CCCCCCCCCCCCCCCC(=O)OC[C@H](CSC[C@H](N)C(=O)NCCO[C@H]1O[C@H](CO)[C@H](O)[C@H](O)[C@H]1O)OC(=O)CCCCCCCCCCCCCCC`, the result was Active.

For another experiment the target is unchanged. Nature of the experiment: Agonist activity at TLR2 in human THP1-Blue-CD14 cells transfected with pSEAP-NF-kappaB assessed as secreted embryonic alkaline phosphatase activity after 19 hrs by quanti-blue colorimetric assay relative to 10 uM of Pam3CAG. The class given is functional, cell-based. The note with it: THP-1. In short, it runs like this:
as §4
Turning to `CCCCCCCCCCCCCCCC(=O)OC[C@H](CSC[C@H](N)C(=O)NCCO[C@H]1O[C@H](CO)[C@H](O)[C@H](O)[C@H]1O)OC(=O)CCCCCCCCCCCCCCC`, the fold change (FC) came out at 100.

Values taken from ChEMBL document CHEMBL2010792, “Novel glycolipid TLR2 ligands of the type Pam2Cys-α-Gal: synthesis and biological properties” (Eur J Med Chem, 2012).
